In the library only some 9.4% were active in any assay of this set; here they are far more common.
Lmaj promast = reduces viability of Leishmania major promastigotes. resazurin fluorescence viability. inhibition, % at 10 µM. 9% of 200,000 active. AID 1063; in the data active means inhibition above about 50%;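 further: promastigotes grown with compound for 44 hours at 28 °C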
SKKanGAS inh = inhibitors of SKKanGAS S. pyogenes growth in kanamycin (SK-promoter or general growth effect). BacTiter-Glo, 6 h. 1.3% of 300,000 active. AID 1662. inhibition, % at 7.5 µM;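 active means mean replicate score, as percent of positive control median, at least 50; inconclusive means mean below 50 but one replicate at or above 50; inactive means mean and every replicate below 50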;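 further: strain carries kanamycin resistance gene driven by streptokinase promoter and grows in 40 µg/ml kanamycin; loss of luminescence reflects streptokinase promoter inhibition or plain growth inhibition; 0% = median of DMSO wells and 100% = positive control at its reference dose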
Mdm2 MdmX PPI = disrupts the human Mdm2-MdmX interaction; O15151+Q00987; SaOS-2 split-luciferase Mdm2/MdmX complementation, luminescence; inhibition, % at 8 µM; 3% of 330,000 active;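 active means inhibition of at least 50% at 8 µM in the primary screen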
CSC inhib = blocks cancer stem cells; cancer stem cell-like cells viability, luminescence; inhibition, % at 7.5 µM; 1.1% of 300,000 active; in the data active means inhibition above about 75%; inconclusive means no clear call, values can overlap the other calls; tested in HMLE shEcad cells
T cruzi repl = blocks replication of Trypanosoma cruzi; T. cruzi beta-gal in NIH3T3, luminescence, 90 h; inhibition, % (concentration not given with the values); 1.4% of 300,000 active; AID 1885;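 active means mean inhibition across valid replicates above about 55%, limit read from the data; inconclusive means mean below that limit but half or more replicates reach it; inactive means mean below it, under half of replicates reach it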;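 further: signal also drops with host cell toxicity which is not excluded here; 0% = plate median of DMSO wells and 100% = zero luminescence signal; higher percent means less beta-gal luminescence so fewer parasites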
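System – NIH/3T3 host cells with β-galactosidase reporter T. cruzi · Doses – single 50 nL compound addition per well in DMSO · Reagent – 5000 T. cruzi trypomastigotes/well · Medium – Low-serum DMEM with 2% FBS · Timing – ≥90 h infection period, 3 h prior cell attachment · Evaluation – parasite load inhibition, % · Technique – GalScreen luminescence, 60 min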
Beta cell apopt = beta cell apoptosis inhibition; INS-1E cytokine-induced death, ATP luminescence, 48 h; percent of positive-control rescue, neutral wells zero; protection from apoptosis, % (no concentration beside the values); 0.8% of 300,000 active; AID 435005;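 active means Every replicate reaches about 75%, or at least half do and their mean reaches it too, limit read from the data; inconclusive means At least half of replicates reach the limit but their mean does not; inactive means Under half of replicates reach the limit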;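 further: 0% = cytokine-treated negative control wells and 100% = positive control rescue; higher means more ATP so stronger rescue from cytokine killing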
Mdm2 MdmX conf = confirmation of human Mdm2/MdmX interaction inhibitors; Mdm2-MdmX binding, luminescent assay; 55% of 10,000 active; inhibition, % at 8 µM; shares compounds with Mdm2 MdmX PPI; in the data active means inhibition above about 40%
Full FLuc ctr = inhibits full-length luciferase, flagging false Mdm2/MdmX hits | shares compounds with Mdm2 MdmX PPI | SaOS-2 full-length luciferase counterscreen, luminescence | inhibition, % at 8 µM | 77% of 6,200 active | AID 504607;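 active means mean inhibition at 8 µM reaching about 37%, which flags the compound as non-specific, limit read from the data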;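 further: p53-null SaOS-2 cells with luciferase driven by a doxycycline-inducible promoter; compound on cells about two nights before reading with doxycycline added after day one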
Active calls of the source: *; u = inconclusive; x = no result given.

SMILES	Lmaj promast	SKKanGAS inh	Mdm2 MdmX PPI	CSC inhib	T cruzi repl	Beta cell apopt	Mdm2 MdmX conf	Full FLuc ctr
COC(=O)[C@@]1(Cc2ccccc2)[C@H]2C(=O)N(Cc3ccccc3)C(=O)[C@H]2[C@H]2CN=C(SCc3ccccc3)N21	x	x	88.8*	x	x	x	85.5*	34.6
CCc1cccc(NC(=O)C2CCN(c3ncnc4sc(C)c(C)c34)CC2)c1	x	x	17.4	36.9	x	3.9	x	x
Cc1nc(SCC(=O)NCC2CCCO2)c2c3c(sc2n1)CCC3 (centres undefined)	x	14.6	24.1	-11.8	6.8	5.1	x	x
CC/C(=N\O)c1c(O)c2c(n(-c3ccccc3)c1=O)CCCC2	-7.0	-5.3	11.9	6.2	4.4	1.1	x	x
COc1cc(CNC(C)c2ccccc2)cc(Br)c1OCc1ccc(F)cc1 (centres undefined)	x	12.5	59.7*	55.8	55.1*	113.4*	62.7*	75.0*
CCCCNC(=O)CO/N=C(\C)c1cc2ccccc2o1	36.6	-7.4	-23.0	-2.0	-16.4	-0.5	x	x
CN(C)CCCNc1c2ccccc2nc2ccccc12	x	-0.4	100.3*	130.8*	67.7*	108.7*	99.7*	51.5*
Oc1ccc(N=Nc2ccc3c(c2)OCCO3)c2cccnc12	100.3*	87.6*	77.4*	x	83.4*	x	89.3*	52.6*
COCCN(C(=O)CCl)C(C(=O)NC1CCCCC1)c1ccccc1C (centres undefined)	98.5*	1.4	97.2*	x	-10.0	x	72.2*	37.9*
O=C(CC1C(=O)NCCN1Cc1ccccc1C(F)(F)F)NCCN1CCOCC1 (centres undefined)	x	-2.5	11.7	-16.8	2.0	-3.4	x	x
O=C(Cc1cccs1)NCc1cc(Cl)cc(Cl)c1	x	2.2	-18.0	-11.5	-8.0	-0.5	x	x
CCOC(=O)c1c(C)nc2sc3c(=O)n(-c4ccc(C)cc4)cnc3c2c1-c1ccc(OC)cc1	-0.4	11.7	10.7	-6.4	-21.6	-7.5	x	x
Cc1ccc(O)c(NC(=S)NC(=O)c2ccc(-c3ccc(Cl)cc3)o2)c1	-7.8	96.4*	50.9*	-2.0	-12.9	u	27.8	x
Cc1cccc(NC(=S)N(Cc2cccs2)Cc2cc3cc(C)ccc3[nH]c2=O)c1	26.1	7.9	28.0	18.4	12.6	-8.1	x	x
COc1cccc(C2C(C(N)=O)=C(C)Nc3nc(CCCO)nn32)c1 (centres undefined)	x	-0.5	4.2	-1.2	-8.2	-4.0	x	x
COc1cc(C(=O)OCC(=O)c2cc(C)n(C)c2C)cc(NC(=O)c2ccco2)c1OC	-5.4	5.7	74.4*	-5.5	-4.8	17.7	5.5	x
O=C(O)c1cn(Cc2ccccc2Cl)c2ccc(S(=O)(=O)N3CCOCC3)cc2c1=O	-8.8	15.7	13.8	3.1	6.6	-1.7	x	x
COc1ccc(-n2c(-c3ccc(Br)cc3)c[n+]3c2CCc2ccccc2-3)cc1	100.0*	-7.8	50.8*	7.1	59.6*	104.3*	53.8*	60.6*
COc1ccc(C(C)=O)cc1COc1nc(C)nc2ccccc12	-0.3	-6.1	8.0	3.2	4.4	-3.5	x	x
Cc1ccc(S(=O)(=O)N2CCC(NC(=O)c3cccnc3)CC2)cc1Cl	x	-2.4	6.2	x	4.6	2.4	x	x
O=C(COC(=O)c1cc[n+]([O-])cc1)NCc1ccccc1Cl	-5.8	-1.5	19.2	x	-3.9	-2.4	x	x
C=CC(=O)N=c1sc2ccccc2n1-c1ccccc1	33.5	-9.4	82.3*	47.6	-160.6	x	80.3*	37.1*
Cc1ccc(N(C(=O)Cc2c[nH]c3ccccc23)C(C(=O)NC2CCCCC2)c2ccco2)cc1 (centres undefined)	23.7	15.8	54.9*	-5.0	37.8	-14.4	40.1*	85.7*
COc1ccc(C2C(C#N)=C(N)Oc3cc(C)n(Cc4ccncc4)c(=O)c32)cc1 (centres undefined)	-1.5	-0.4	12.7	-3.5	-2.9	-3.3	x	x
COC(=O)c1c(C)oc2ccc(N(C(=O)c3ccncc3)S(=O)(=O)c3ccc(C)cc3)cc12	11.8	6.6	55.6*	-6.8	-6.2	62.2	51.8*	85.5*
SMILES	Lmaj promast	SKKanGAS inh	Mdm2 MdmX PPI	CSC inhib	T cruzi repl	Beta cell apopt	Mdm2 MdmX conf	Full FLuc ctr
NC(N)=Nc1nc2ccccc2o1	x	5.3	-13.8	-1.8	8.3	0.1	x	x
Cc1ccc(C(=O)Nc2cc3ccccc3oc2=O)cc1	-5.5	-9.3	88.5*	u	-64.3	30.5	85.2*	31.8
O=C(N/N=C/c1ccccn1)c1cc(C2CC2)nc2ccccc12	x	-1.4	-8.1	0.0	-5.7	8.5	x	x
CCOC(=O)c1c(S(=O)(=O)N2CCCC(C(=O)Nc3cccc(C)n3)C2)c(C)n(C)c1C (centres undefined)	x	0.4	7.7	0.1	1.1	-2.3	x	x
Cn1cc(C(=O)c2ccc(Cl)cc2Cl)cc1C(=O)N/N=C(\N)COc1ccc(Cl)cc1Cl	100.0*	70.6*	66.6*	-17.3	14.5	19.4	40.6*	39.6*
CC(=O)c1cccc(Nc2ncnc3ccc(Br)cc23)c1	x	6.6	67.3*	-2.1	-2.4	8.1	46.8*	38.4*
CC(=O)c1cccc(NC(=O)N2CCC(NC(=O)C3CCCCC3)CC2)c1	x	-0.8	21.5	-13.4	0.8	-5.8	x	x
O=C(NC1CCCC1)C(c1ccc(F)cc1)N(Cc1ccc(F)cc1)C(=O)c1ccn[nH]1 (centres undefined)	12.9	25.1	-11.8	-9.8	13.6	-0.5	x	x
COc1cccc(-c2sc3ccccc3c2-c2ccc(OCCN3CCCC3)cc2)c1	x	x	100.0*	103.9*	x	4.8	21.5	x
O=c1cc(CN2CCN(c3ccc(F)cc3)CC2)c2cc3c(cc2o1)CCCC3	-0.6	-3.5	67.7*	-17.6	-5.1	15.5	0.7	x
CCOc1cc(-c2c(C#N)c(N)nc3c2CCCC3C)ccc1O (centres undefined)	46.0	0.0	46.2	16.5	15.0	8.6	x	x
CN(Cc1nccs1)C(=O)C1CCC(=O)N(CCCc2ccccc2)C1 (centres undefined)	x	3.0	20.0	x	-3.1	x	x	x
COc1cc(NC(=O)c2cccs2)c(C(=O)OCC(=O)NCc2ccccc2)cc1OC	-3.4	20.1	58.0*	51.8	-3.9	41.3	15.9	x
CCc1c(C)sc(NC(=O)CSc2nc3c(c(C(F)(F)F)n2)CCc2ccccc2-3)c1C#N	-5.5	-5.3	74.9*	8.1	10.4	9.9	16.6	x
COc1ccc(NC(=O)/C(Cl)=C(/Cl)S(=O)Cc2ccccc2)cn1 (centres undefined)	100.5*	-21.1	97.6*	x	29.8	103.7*	98.8*	0.8
N#Cc1ccc(C#Cc2ccc3oc4ccccc4c(=O)c3c2)cc1	x	x	67.4*	-8.5	x	2.6	8.8	x
CCc1nc(N2CCN(C(=O)c3ccccc3)CC2)c2c3c(sc2n1)CCCC3	34.2	15.6	21.7	x	33.3	x	x	x
CCN(CC)CCN1c2ccccc2Sc2ccc3ccccc3c21	x	0.7	56.1*	58.6	26.2	106.4*	36.6	74.7*
Cc1nc2nc(C)c(NS(=O)(=O)c3ccc(Cl)cc3)c(=O)n2[nH]1	x	-2.0	25.3	-1.4	-10.7	-5.6	x	x
O=C(COc1cc2oc(=O)c3c(c2cc1Cl)CCC3)Nc1ccc(CN2CCOCC2)cc1	x	9.3	52.5*	14.8	-3.4	0.6	19.2	x
